Measured values taken from ChEMBL document CHEMBL4689842, “EUbOPEN Chemogenomics Library wave 1” (2021).

Test system: HEK-293T
Test: Multiplex assay against HEK293T;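 on Population Tubulin-Different-Phenotype (%): share of the cells with healthy nuclei that show this phenotype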
Type: toxicity, cell-based
Conditions: human
Procedure, shortened: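 Cells were classed with CellPathfinder machine-learning gating, first as Hoechst high-intensity objects or normal cells, then (normal cells) as healthy, pyknosed or fragmented nuclei, and finally (pyknosed cells) as mitotic or apoptotic. Staining of live cells at seeding used Hoechst33342, BioTracker Green Microtubule Cytoskeleton Dye, MitoTracker Red and Annexin V Alexa Fluor 680, with imaging on a CQ1 microscope at 37°C and 5% CO2 after compound addition. Tubulin, mitochondrial-mass and membrane-permeability phenotypes are per cents of healthy-nucleus cells.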

[1] = 12 h, 1 µM, compound concentration 1 uM, replicate 1
[2] = 12 h, 1 µM, compound concentration 1 uM, replicate 2
[3] = 12 h, 10 µM, compound concentration 10 uM, replicate 1
[4] = 12 h, 10 µM, compound concentration 10 uM, replicate 2
[5] = 24 h, 1 µM, compound concentration 1 uM, replicate 1
[6] = 24 h, 1 µM, compound concentration 1 uM, replicate 2
[7] = 24 h, 10 µM, compound concentration 10 uM, replicate 1
[8] = 24 h, 10 µM, compound concentration 10 uM, replicate 2
[9] = 48 h, 1 µM, compound concentration 1 uM, replicate 1
[10] = 48 h, 1 µM, compound concentration 1 uM, replicate 2
[11] = 48 h, 10 µM, compound concentration 10 uM, replicate 1
[12] = 48 h, 10 µM, compound concentration 10 uM, replicate 2

CN1CCN(c2ccc(OC(F)(F)F)c(Nc3ncc4c(n3)-c3c(c(C(N)=O)nn3CCO)CC4)c2)CC1 [ONVANSERTIB]
Population Apoptotic (%) [1]: 68% | Population Fragmented Nuclei (%) [1]: 13% | Population Healthy Nuclei (%) [1]: 36% | Population Hoechst High Intensity Objects (%) [1]: 16% | Population Membrane Permeable-Phenotype (%) [1]: 6% | Population Mitochondria Different-Phenotype (%) [1]: 83% | Population Mitotic Cells (%) [1]: 31% | Population Normal (%) [1]: 83% | Population Pyknosed Nuclei (%) [1]: 50% | Population Tubulin-Different-Phenotype (%) [1]: 39% | Total Cell Count [1]: 216 | Population Apoptotic (%) [2]: 21% | Population Fragmented Nuclei (%) [2]: 11% | Population Healthy Nuclei (%) [2]: 23% | Population Hoechst High Intensity Objects (%) [2]: 5% | Population Membrane Permeable-Phenotype (%) [2]: 0% | Population Mitochondria Different-Phenotype (%) [2]: 32% | Population Mitotic Cells (%) [2]: 78% | Population Normal (%) [2]: 94% | Population Pyknosed Nuclei (%) [2]: 65% | Population Tubulin-Different-Phenotype (%) [2]: 24% | Total Cell Count [2]: 113 | Population Apoptotic (%) [3]: 67% | Population Fragmented Nuclei (%) [3]: 8% | Population Healthy Nuclei (%) [3]: 41% | Population Hoechst High Intensity Objects (%) [3]: 12% | Population Mitochondria Different-Phenotype (%) [3]: 98% | Population Mitotic Cells (%) [3]: 32% | Population Normal (%) [3]: 87% | Population Pyknosed Nuclei (%) [3]: 49% | Population Tubulin-Different-Phenotype (%) [3]: 96% | Total Cell Count [3]: 269 | Population Apoptotic (%) [4]: 31% | Population Fragmented Nuclei (%) [4]: 5% | Population Healthy Nuclei (%) [4]: 30% | Population Hoechst High Intensity Objects (%) [4]: 2% | Population Membrane Permeable-Phenotype (%) [4]: 1% | Population Mitochondria Different-Phenotype (%) [4]: 82% | Population Mitotic Cells (%) [4]: 68% | Population Normal (%) [4]: 97% | Population Pyknosed Nuclei (%) [4]: 64% | Population Tubulin-Different-Phenotype (%) [4]: 81% | Total Cell Count [4]: 234 | Population Apoptotic (%) [5]: 60% | Population Fragmented Nuclei (%) [5]: 16% | Population Healthy Nuclei (%) [5]: 23% | Population Hoechst High Intensity Objects (%) [5]: 14% | Population Membrane Permeable-Phenotype (%) [5]: 9% | Population Mitochondria Different-Phenotype (%) [5]: 83% | Population Mitotic Cells (%) [5]: 39% | Population Normal (%) [5]: 85% | Population Pyknosed Nuclei (%) [5]: 60% | Population Tubulin-Different-Phenotype (%) [5]: 67% | Total Cell Count [5]: 211 | Population Apoptotic (%) [6]: 15% | Population Fragmented Nuclei (%) [6]: 11% | Population Healthy Nuclei (%) [6]: 26% | Population Hoechst High Intensity Objects (%) [6]: 9% | Population Membrane Permeable-Phenotype (%) [6]: 0% | Population Mitochondria Different-Phenotype (%) [6]: 68% | Population Mitotic Cells (%) [6]: 84% | Population Normal (%) [6]: 90% | Population Pyknosed Nuclei (%) [6]: 62% | Population Tubulin-Different-Phenotype (%) [6]: 62% | Total Cell Count [6]: 122 | Population Apoptotic (%) [7]: 55% | Population Fragmented Nuclei (%) [7]: 7% | Population Healthy Nuclei (%) [7]: 41% | Population Hoechst High Intensity Objects (%) [7]: 15% | Population Membrane Permeable-Phenotype (%) [7]: 2% | Population Mitochondria Different-Phenotype (%) [7]: 95% | Population Mitotic Cells (%) [7]: 44% | Population Normal (%) [7]: 84% | Population Pyknosed Nuclei (%) [7]: 50% | Population Tubulin-Different-Phenotype (%) [7]: 90% | Total Cell Count [7]: 303 | Population Apoptotic (%) [8]: 42% | Population Fragmented Nuclei (%) [8]: 5% | Population Healthy Nuclei (%) [8]: 39% | Population Hoechst High Intensity Objects (%) [8]: 4% | Population Membrane Permeable-Phenotype (%) [8]: 4% | Population Mitochondria Different-Phenotype (%) [8]: 83% | Population Mitotic Cells (%) [8]: 57% | Population Normal (%) [8]: 95% | Population Pyknosed Nuclei (%) [8]: 54% | Population Tubulin-Different-Phenotype (%) [8]: 83% | Total Cell Count [8]: 256 | Population Apoptotic (%) [9]: 57% | Population Fragmented Nuclei (%) [9]: 20% | Population Healthy Nuclei (%) [9]: 18% | Population Hoechst High Intensity Objects (%) [9]: 20% | Population Membrane Permeable-Phenotype (%) [9]: 0% | Population Mitochondria Different-Phenotype (%) [9]: 59% | Population Mitotic Cells (%) [9]: 42% | Population Normal (%) [9]: 79% | Population Pyknosed Nuclei (%) [9]: 60% | Population Tubulin-Different-Phenotype (%) [9]: 43% | Total Cell Count [9]: 213 | Population Apoptotic (%) [10]: 36% | Population Fragmented Nuclei (%) [10]: 12% | Population Healthy Nuclei (%) [10]: 45% | Population Hoechst High Intensity Objects (%) [10]: 8% | Population Membrane Permeable-Phenotype (%) [10]: 6% | Population Mitochondria Different-Phenotype (%) [10]: 30% | Population Mitotic Cells (%) [10]: 63% | Population Normal (%) [10]: 91% | Population Pyknosed Nuclei (%) [10]: 42% | Population Tubulin-Different-Phenotype (%) [10]: 59% | Total Cell Count [10]: 118 | Population Apoptotic (%) [11]: 64% | Population Fragmented Nuclei (%) [11]: 14% | Population Healthy Nuclei (%) [11]: 29% | Population Hoechst High Intensity Objects (%) [11]: 14% | Population Membrane Permeable-Phenotype (%) [11]: 2% | Population Mitochondria Different-Phenotype (%) [11]: 95% | Population Mitotic Cells (%) [11]: 35% | Population Normal (%) [11]: 85% | Population Pyknosed Nuclei (%) [11]: 55% | Population Tubulin-Different-Phenotype (%) [11]: 89% | Total Cell Count [11]: 267 | Population Apoptotic (%) [12]: 51% | Population Fragmented Nuclei (%) [12]: 6% | Population Healthy Nuclei (%) [12]: 42% | Population Hoechst High Intensity Objects (%) [12]: 6% | Population Mitochondria Different-Phenotype (%) [12]: 78% | Population Mitotic Cells (%) [12]: 48% | Population Normal (%) [12]: 93% | Population Pyknosed Nuclei (%) [12]: 51% | Population Tubulin-Different-Phenotype (%) [12]: 84% | Total Cell Count [12]: 246
